# Where “and” joins values, the source holds several entries; their conditions need not be identical. Equal values may be shown once.
# How the values were obtained:
# Type in all cases: in vivo, human
# [1] = system: pancreatic ductal adenocarcinoma (PDA); experiment: Phase 2 efficacy
# Procedure, shortened: (§1)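 Oral test compound 300 mg QD plus anti-PD-1 antibody 200 mg IV Q3W. PD-1/PD-L1 IR cohort: progression on anti-PD-1/PD-L1 (RECIST or irRC). prOVCA cohort: progression ≤6 months after ≥4 platinum cycles. PDA cohort: ≥1 prior systemic line. Investigator assessed best response per RECIST v1.1 and irRC. ORR used confirmed responses with Clopper–Pearson 95% CI; all dosed patients. Screening tissue was profiled for MSI/MMR, TMB and gene expression.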
# [2] = system: PD-1/PD-L1 inhibitor-refractory advanced solid tumors; experiment: Phase 2 efficacy; settings: PD-1/PD-L1 IR
# Procedure, shortened: as §1
# [3] = Phase 1b plasma pharmacokinetics of ARRY-382 and metabolites; settings: for RAUC (accumulation ratio), geometric mean (geometric %CV) / Ctrough, geometric mean (geometric %CV) / RCmax (accumulation ratio), geometric mean (geometric %CV) / AUC(0-t) / Cmax / Tmax: Phase 1b; for AUC / AUC(0-t) / Cmax / Tmax: human, plasma, oral; for AUC(0-t): AUClast; for AUC(0-t) / Cmax: geometric mean (geometric %CV); for Tmax: median (range)
# Procedure, shortened: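 Blood was collected for plasma test compound and its N-oxide, N-desmethyl and sulfate metabolites. Trough samples were taken ≤120 min before the oral dose on cycle 1 day 15 and day 1 of cycles 3–6. Doses were 200–400 mg QD in Phase 1b and 300 mg QD in Phase 2. Non-compartmental parameters were estimated per patient in the PK set, reported as geometric mean (geometric %CV) and Tmax as median (range).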
# [4] = Cycle 2 day 1, ARRY-382 200 mg, n = 4
# [5] = Cycle 2 day 1, ARRY-382 300 mg, n = 4
# [6] = Cycle 2 day 1, ARRY-382 400 mg, n = 3
# [7] = 200 mg, Cycle 1 day 1, ARRY-382 200 mg, n = 6
# [8] = 200 mg, Cycle 2 day 1, ARRY-382 200 mg, n = 4
# [9] = 300 mg, Cycle 1 day 1, ARRY-382 300 mg, n = 6
# [10] = 300 mg, Cycle 2 day 1, ARRY-382 300 mg, n = 4
# [11] = 400 mg, Cycle 1 day 1, ARRY-382 400 mg, n = 7
# [12] = 400 mg, Cycle 2 day 1, ARRY-382 400 mg, n = 3
smiles,measurement,setting,value
Cc1cccc(Cn2nc(C3CC3)c3c(NC(=O)c4cnc5cc(OCCN6CCN(C)CC6)ccn45)cccc32)n1 [ARRY-382],Median OS,[1]; PDA,"2.2 (95% CI, 1.5–4.9) months"
same,Median PFS,[1]; PDA,"1.4 (95% CI, 0.9–2.8) months"
same,Median irPFS per irRC,[1]; PDA,"1.3 (95% CI, 0.9–2.7) months"
same,DOR of confirmed PR,"[1]; PDA cohort, 1 patient (MSI-Stable, TMB-Low, PD-L1 negative)",2.4 months
same,Best overall response: CR,"[1]; PDA, N = 27",0 (0.0) n (%)
same,Best overall response: NE,"[1]; PDA, N = 27",14 (51.9) n (%)
same,Best overall response: PD,"[1]; PDA, N = 27",7 (25.9%) n (%) and 7 (25.9) n (%)
same,Best overall response: PR,"[1]; PDA, N = 27",1 (3.7) n (%)
same,Best overall response: SD,"[1]; PDA, N = 27",5 (18.5) n (%)
same,Immune-related best overall response: CR,"[1]; PDA, N = 27",0 (0.0) n (%)
same,Immune-related best overall response: NE,"[1]; PDA, N = 27",19 (70.4) n (%)
same,Immune-related best overall response: PD,"[1]; PDA, N = 27",0 (0.0) n (%)
same,Immune-related best overall response: PR,"[1]; PDA, N = 27",1 (3.7) n (%)
same,Immune-related best overall response: SD,"[1]; PDA, N = 27",7 (25.9) n (%)
same,"ORR, % (95% CI)","[1]; confirmed, PDA, N = 27",3.7 (0.1–19.0) %
same,"ir-ORR, % (95% CI)","[1]; confirmed, PDA, N = 27",3.7 (0.1–19.0) %
same,Median OS,[2],"12.4 (95% CI, 3.6–NR) months"
same,Median PFS,[2],"1.6 (95% CI, 1.3–4.4) months"
same,Median irPFS per irRC,[2],"1.5 (95% CI, 1.3–4.3) months"
same,Best overall response: CR,[2]; N = 19,0 (0.0) n (%)
same,Best overall response: NE,[2]; N = 19,2 (10.5) n (%)
same,Best overall response: PD,[2]; N = 19,9 (47.4%) n (%) and 9 (47.4) n (%)
same,Best overall response: PR,[2]; N = 19,0 (0.0) n (%)
same,Best overall response: SD,[2]; N = 19,8 (42.1%) n (%) and 8 (42.1) n (%)
same,Immune-related best overall response: CR,[2]; N = 19,0 (0.0) n (%)
same,Immune-related best overall response: NE,[2]; N = 19,11 (57.9) n (%)
same,Immune-related best overall response: PD,[2]; N = 19,1 (5.3) n (%)
same,Immune-related best overall response: PR,[2]; N = 19,0 (0.0) n (%)
same,Immune-related best overall response: SD,[2]; N = 19,7 (36.8) n (%)
same,"ORR, % (95% CI)","[2]; confirmed, N = 19",0.0 (0.0–17.6) %
same,"ir-ORR, % (95% CI)","[2]; confirmed, N = 19",0.0 (0.0–17.6) %
same,"RAUC (accumulation ratio), geometric mean (geometric %CV)","[3]; Cycle 2 day 1, ARRY-382 200 mg, n = 3",3.03 (47.9)
same,"Ctrough, geometric mean (geometric %CV)",[3]; [4],576 (59.5) ng/mL
same,"RCmax (accumulation ratio), geometric mean (geometric %CV)",[3]; [4],2.53 (48.2)
same,"RAUC (accumulation ratio), geometric mean (geometric %CV)","[3]; Cycle 2 day 1, ARRY-382 300 mg, n = 2",1.92 (NC)
same,"Ctrough, geometric mean (geometric %CV)",[3]; [5],667 (27.7) ng/mL
same,"RCmax (accumulation ratio), geometric mean (geometric %CV)",[3]; [5],2.51 (95.7)
same,"RAUC (accumulation ratio), geometric mean (geometric %CV)","[3]; Cycle 2 day 1, ARRY-382 400 mg, n = 2",3.52 (NC)
same,"Ctrough, geometric mean (geometric %CV)",[3]; [6],627 (126) ng/mL
same,"RCmax (accumulation ratio), geometric mean (geometric %CV)",[3]; [6],2.28 (54.2)
same,AUC,[3]; 200 mg,22800 ng·h/mL
same,AUC(0-t),[3]; [7],3720 ng·h/mL
same,AUC(0-t),[3]; [8],22800 ng·h/mL
same,Cmax,[3]; [7],773 ng/mL
same,Cmax,[3]; [8],1560 ng/mL
same,Tmax,[3]; [7],2 h
same,Tmax,[3]; [8],2 h
same,AUC,[3]; 300 mg,30600 ng·h/mL
same,AUC(0-t),[3]; [9],4890 ng·h/mL
same,AUC(0-t),[3]; [10],30600 ng·h/mL
same,Cmax,[3]; [9],995 ng/mL
same,Cmax,[3]; [10],2260 ng/mL
same,Tmax,[3]; [9],4.01 h
same,Tmax,[3]; [10],4.18 h
same,AUC,[3]; 400 mg,30800 ng·h/mL
same,AUC(0-t),[3]; [11],6790 ng·h/mL
same,AUC(0-t),[3]; [12],30800 ng·h/mL
same,Cmax,[3]; [11],1330 ng/mL
same,Cmax,[3]; [12],2560 ng/mL
same,Tmax,[3]; [11],4.07 h
same,Tmax,[3]; [12],1.98 h

# Source: publication PMC9359741 (Clinical Cancer Research, 2022)
